Measurements reported in ChEMBL document CHEMBL4028901, “Novel Antitubercular 6-Dialkylaminopyrimidine Carboxamides from Phenotypic Whole-Cell High Throughput Screening of a SoftFocus Library: Structure-Activity Relationship and Target Identification Studies” (J Med Chem, 2017).
In brackets after ≈: the same amount, converted by molar mass.

Key:
Liver [1] = assay: Metabolic stability in human liver microsomes assessed as compound remaining at 0.1 uM after 30 mins by LC-MS/MS analysis; type: ADME, microsome; conditions: 0.5 h
Procedure, shortened: (§1)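 Compound at 0.1 μM incubated in duplicate with mouse, rat or pooled human liver microsomes (0.4 mg/mL) at 37 °C. Run with and without 1 mM NADPH, sampled at predetermined time points.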

[2] = tested on: Mycobacterium tuberculosis; assay: Antibacterial activity against Mycobacterium tuberculosis […] SAWC3385 grown in middlebrook 7H9 medium measured on day 7 and 14 by MABA assay; type: functional; conditions: 168 h
Procedure, shortened: (§2)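 Clinical M. tuberculosis strains tested by broth microdilution in 7H9 medium. On days 7 and 14, Alamar Blue added and plates reincubated 24 h at 37 °C. Colour read by eye (blue means no growth, pink means growth). MIC90 is the lowest concentration with no colour change.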

Liver [3] = assay: Metabolic stability in rat liver microsomes assessed as compound remaining at 0.1 uM after 30 mins by LC-MS/MS analysis; type: ADME, microsome; conditions: 0.5 h; procedure, shortened: as §1
Liver [4] = assay: Metabolic stability in mouse liver microsomes assessed as compound remaining at 0.1 uM after 30 mins by LC-MS/MS analysis; type: ADME, microsome; conditions: 0.5 h; procedure, shortened: as §1
[5] = Lipophilicity, log P of the compound at 100 uM at pH 7.4 after 3 hrs by shake-flask method; type: physicochemical; conditions: buffer
Procedure, shortened: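 Shake-flask method run in triplicate. A 10 mM stock was spiked into a 1:1 mixture of phosphate buffer (pH 7.4) and n-octanol, then shaken at 1500 rpm on an orbital shaker for 3 h at room temperature.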

Mus musculus [6] = assay: Volume of distribution in C57/BL6 mouse at 5 mg/kg, iv measured up to 24 hrs post dose by LC-MS/MS analysis; type: ADME, organism-based; conditions: in vivo
Procedure, shortened: (§3)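 Male mice, 3 animals, not fasted, given an IV bolus in 10% DMSO, 50% propylene glycol/ethanol (4:1) and 40% polyethylene glycol or water. Blood sampled into heparinised tubes at 0.17, 0.5, 1, 3, 5, 8, 12 and 24 h, stored frozen, precipitated with ice-cold acetonitrile. Measured by LC-MS/MS with internal standards against blood-matrix calibration standards.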

[7] = tested on: Mycobacterium tuberculosis; assay: Antibacterial activity against Mycobacterium tuberculosis […] SAWC3200 grown in middlebrook 7H9 medium measured on day 7 and 14 by MABA assay; type: functional; conditions: 168 h; procedure, shortened: as §2
Vero = assay: Cytotoxicity against African green monkey Vero cells assessed as reduction in cell viability by MTT assay; type: cell-based; conditions: Chlorocebus sabaeus
Procedure, shortened: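 MTT assay in Vero cells, samples in triplicate on one occasion. Stocks at 20 mg/mL in DMSO, diluted in complete medium as 10-fold serial dilutions over 6 concentrations. Emetine used as reference. IC50 derived by non-linear dose-response curve fitting.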

Mus musculus [8] = assay: Cmax in C57/BL6 mouse at 20 mg/kg, po measured up to 24 hrs post dose by LC-MS/MS analysis; type: ADME, organism-based; parameters: dose 20 mg/kg, route oral; conditions: in vivo
Procedure, shortened: (§4)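 Male mice, 3 per route, not fasted, free access to water. Oral dose given as aqueous suspension in 0.5% (w/v) hydroxypropyl methylcellulose with 0.4% (v/v) Tween 80. Blood drawn into heparinised tubes at 0.5, 1, 3, 5, 8, 12 and 24 h, kept below -15 °C, protein-precipitated with ice-cold acetonitrile. Quantified by LC-MS/MS against standards made in drug-free mouse blood.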

Mus musculus [9] = assay: Apparent elimination half life in C57/BL6 mouse at 20 mg/kg, po measured up to 24 hrs post dose by LC-MS/MS analysis; type: ADME, organism-based; conditions: in vivo; procedure, shortened: as §4
Plasma = assay: Fraction unbound in human plasma at 5 uM pre-incubated for 1 hr by ultra-centrifugation and LC-MS/MS method; type: ADME, cell-free
Procedure, shortened: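 Pooled human plasma spiked to 5 μM and pre-incubated 1 h at 37 °C. Duplicate aliquots ultracentrifuged 4 h at 37 °C; an unspun aliquot served as the total sample. Analyte measured by LC-MS/MS.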

[10] = tested on: Mycobacterium tuberculosis; assay: Antibacterial activity against Mycobacterium tuberculosis […] SAWC3906 grown in middlebrook 7H9 medium measured on day 7 and 14 by MABA assay; type: functional; conditions: 168 h; procedure, shortened: as §2
Mus musculus [11] = assay: Tmax in C57/BL6 mouse at 20 mg/kg, po measured up to 24 hrs post dose by LC-MS/MS analysis; type: ADME, organism-based; conditions: in vivo; procedure, shortened: as §4
[12] = Kinetic solubility of the compound in fasted-state simulated intestinal fluid at 10 to 220 uM at pH 6.5 after 2 hrs by shake flask method; type: physicochemical; conditions: read-out: Kinetic_solubility
Procedure, shortened: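 Miniaturised shake flask. 10 mM DMSO stocks spiked 1:50 into duplicate FaSSIF (pH 6.5), 2% final DMSO. Shaken 2 h at 25 °C, filtered, analysed by HPLC-DAD against calibration standards (10–220 μM).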

[13] = tested on: Mycobacterium tuberculosis; assay: Antibacterial activity against Mycobacterium tuberculosis […] SAWC3933 grown in middlebrook 7H9 medium measured on day 7 and 14 by MABA assay; type: functional; conditions: 168 h; procedure, shortened: as §2
[14] = tested on: Mycobacterium tuberculosis; assay: Antibacterial activity against Mycobacterium tuberculosis H37RvMA grown in GAST/Fe medium measured 7 to 14 days post inoculation by broth microdilution method; type: functional
Procedure, shortened: (§5)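 H37RvMa grown to OD600 0.6–0.7, diluted 1:100 in GAST/Fe. Compounds two-fold serially diluted from a top concentration of 640 μM, in duplicate. Incubated at 37 °C with humidification.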

Mus musculus [15] = assay: AUC (0 to infinity) in C57/BL6 mouse at 5 mg/kg, iv measured up to 24 hrs post dose by LC-MS/MS analysis; type: ADME, organism-based; parameters: dose 5 mg/kg, route intravenous, time infinity; conditions: in vivo; procedure, shortened: as §3
[16] = tested on: Mycobacterium tuberculosis; assay: Antibacterial activity against Mycobacterium tuberculosis […] SAWC3388 grown in middlebrook 7H9 medium measured on day 7 and 14 by MABA assay; type: functional; conditions: 168 h; procedure, shortened: as §2
Mus musculus [17] = assay: Apparent elimination half life in C57/BL6 mouse at 5 mg/kg, iv measured up to 24 hrs post dose by LC-MS/MS analysis; type: ADME, organism-based; conditions: in vivo; procedure, shortened: as §3
Mus musculus [18] = assay: AUC (0 to infinity) in C57/BL6 mouse at 20 mg/kg, po measured up to 24 hrs post dose by LC-MS/MS analysis; type: ADME, organism-based; parameters: dose 20 mg/kg, route oral, time infinity; conditions: in vivo; procedure, shortened: as §4
[19] = tested on: Mycobacterium tuberculosis; assay: Antibacterial activity against Mycobacterium tuberculosis H37RvMA grown in 7H9/ADC medium measured 7 to 14 days post inoculation by broth microdilution method; type: functional
Mus musculus [20] = assay: Oral bioavailability in C57/BL6 mouse at 20 mg/kg measured up to 24 hrs post dose by LC-MS/MS analysis; type: ADME, organism-based; conditions: in vivo; procedure, shortened: as §4
[21] = Kinetic solubility of the compound in pH 7.4 solution at 10 to 220 uM after 2 hrs by shake flask method; type: physicochemical; conditions: buffer, pH 7.4, 2 h, 220 µM
[22] = tested on: Mycobacterium tuberculosis; assay: Antibacterial activity against Mycobacterium tuberculosis […] SAWC1125 grown in middlebrook 7H9 medium measured on day 7 and 14 by MABA assay; type: functional; conditions: 168 h; procedure, shortened: as §2
[23] = tested on: Mycobacterium tuberculosis; assay: Antibacterial activity against wild type Mycobacterium tuberculosis H37Rv grown in GAST/Fe medium measured on day 14 post inoculation by broth microdilution method; type: functional; conditions: 336 h; procedure, shortened: as §5
[24] = tested on: Mycobacterium tuberculosis; assay: Antibacterial activity against Mycobacterium tuberculosis H37Rv grown in middlebrook 7H9 medium measured on day 7 and 14 by MABA assay; type: functional; conditions: 168 h
[25] = tested on: Mycobacterium tuberculosis; assay: Antibacterial activity against cytochrome bd oxidase knockout GFP-fused Mycobacterium tuberculosis H37RvMA grown in 7H9/GLU/ADC medium measured on day 7 and day 14 post inoculation by fluorescence plate reader assay; type: functional; conditions: Mycobacterium tuberculosis, H37RvMA; read-out: MIC99
[26] = tested on: Mycobacterium tuberculosis; assay: Antibacterial activity against cytochrome bd oxidase knockout GFP-fused Mycobacterium tuberculosis H37RvMA grown in GAST/Fe medium measured on day 7 and day 14 post inoculation by fluorescence plate reader assay; type: functional

CN(Cc1ccc(C(F)(F)F)nc1)c1cc(C(=O)Nc2nncs2)ncn1
Stability (Liver [1]): 100% | MIC90 [2]: 10 µM (≈ 3.95 µg/mL) | Stability (Liver [3]): 88% | Stability (Liver [4]): 78% | logD at 3 h, 100 µM [5]: 1.4 | Vd (Mus musculus [6]): 1.7 L/kg | MIC90 [7]: 2.5 to 5 µM (≈ 0.988 to 1.98 µg/mL) | IC50 (Vero): 28 µM | Cmax (Mus musculus [8]): 10.8 µM | betat1/2(app) (Mus musculus [9]): 3 h | Fu (Plasma): 0.32% | MIC90 [10]: 2.5 to 5 µM (≈ 0.988 to 1.98 µg/mL) | Tmax (Mus musculus [11]): 1 h | solubility kinetic at 2 h [12]: 195 µM (≈ 77.1 µg/mL) | MIC90 [13]: 10 to 20 µM (≈ 3.95 to 7.91 µg/mL) | MIC99 [14]: 5 µM (≈ 1.98 µg/mL) | AUC (Mus musculus [15]): 2106 µM·min | MIC90 [16]: 10 µM (≈ 3.95 µg/mL) | betat1/2(app) (Mus musculus [17]): 3 h | AUC (Mus musculus [18]): 5614 µM·min | MIC99 [19]: 50 µM (≈ 19.8 µg/mL) | F (Mus musculus [20]): 67% | Kinetic_solubility [21]: 191 µM | MIC90 [22]: 2.5 µM (≈ 0.988 µg/mL)

CC(C)Oc1ccc(NC(=O)c2cc(N(C)Cc3ccc(F)cc3)ncn2)cc1
Stability (Liver [1]): 64% | MIC90 [2]: 0.31 µM (≈ 0.122 µg/mL) | Stability (Liver [3]): 43% | Stability (Liver [4]): 37% | logD at 3 h, 100 µM [5]: 5 | MIC90 [7]: < 0.08 µM | MIC99 [23]: 1.25 to 5 µM (≈ 0.493 to 1.97 µg/mL) | IC50 (Vero): 254 µM | Fu (Plasma): 0.04% | MIC90 [10]: 0.31 µM (≈ 0.122 µg/mL) | MIC90 [24]: 1.25 µM (≈ 0.493 µg/mL) | solubility kinetic at 2 h [12]: < 5 µM | MIC90 [13]: 2.5 µM (≈ 0.986 µg/mL) | MIC99 [14]: 1.2 µM (≈ 0.473 µg/mL) | MIC90 [16]: 0.31 µM (≈ 0.122 µg/mL) | MIC99 [19]: 5 µM (≈ 1.97 µg/mL) | MIC90 [22]: 2.5 µM (≈ 0.986 µg/mL)

CN(Cc1ccc(F)cc1)c1cc(C(Nc2ccc(F)cc2)C(F)(F)F)ncn1 (stereo not drawn)
IC50 (Vero): 41.7 µM | MIC99 [14]: 19 µM (≈ 7.76 µg/mL) | MIC99 [19]: 37 µM (≈ 15.1 µg/mL) | Kinetic_solubility [21]: < 5 µM

CN(Cc1cccnc1)c1cc(C(=O)Nc2ccccc2)ncn1
MIC99 [25]: 48 µM (≈ 15.3 µg/mL) | MIC99 [26]: 37 µM (≈ 11.8 µg/mL) | Kinetic_solubility [21]: 150 µM

COc1ccc(NC(=O)c2cc(N(C)Cc3cccc(F)c3)ncn2)cc1
MIC99 [23]: 2.5 to 5 µM (≈ 0.916 to 1.83 µg/mL) | IC50 (Vero): 272 µM | MIC99 [14]: 5 µM (≈ 1.83 µg/mL) | MIC99 [19]: 37 µM (≈ 13.6 µg/mL)

CN(Cc1ccc(C(F)(F)F)nc1)c1cc(C(=O)Nc2ccc(N3CCOCC3)cn2)ncn1
IC50 (Vero): 211 µM | MIC99 [14]: 2.3 µM (≈ 1.09 µg/mL) | MIC99 [19]: 3.13 µM (≈ 1.48 µg/mL) | Kinetic_solubility [21]: < 5 µM

NNC(=O)c1ccncc1 [ISONIAZID]
MIC99 [23]: 0.18 µM (≈ 0.0247 µg/mL)

C[C@H]1COc2c(N3CCN(C)CC3)c(F)cc3c(=O)c(C(=O)O)cn1c23 [LEVOFLOXACIN]
MIC99 [23]: 0.64 µM (≈ 0.231 µg/mL)
